In ChEMBL document CHEMBL1155677, “Inhibitory effects on HIV-1 protease of constituents from the wood of Xanthoceras sorbifolia” (J Nat Prod, 2000):

Legend:
Protease = Protease (Human immunodeficiency virus 1, UniProt Q9YQ12); assay: Inhibition of HIV1 protease
Method in brief: (§1)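 HIV-1 protease inhibition was measured with a commercial HIV protease assay kit, which supplied both the enzyme and the reagents. Acetyl pepstatin from the same kit served as the positive control. The assay was run and percent inhibition calculated by a previously published procedure. Fractions were tested at 100 µg/mL.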

[1] = target: Protease (Human immunodeficiency virus 1) (UniProt Q9YQ12); assay: Inhibition of HIV1 protease at 100 ug/ml; method in brief: as §1
Sequence of Protease (Human immunodeficiency virus 1) (Q9YQ12 as listed by the source): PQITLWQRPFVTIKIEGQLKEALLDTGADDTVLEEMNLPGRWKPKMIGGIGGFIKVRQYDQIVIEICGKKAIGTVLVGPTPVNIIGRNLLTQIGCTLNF

Sequence of Protease (Q9YQ12 whole entry): as the sequence (Q9YQ12 as listed by the source) above

| Structure (SMILES) | IC50 (Protease) | inhibition [1] |
| --- | --- | --- |
| CC(C)=CCC[C@H](C(=O)O)[C@@H]1CC[C@]2(C)C3=CC[C@H]4C(C)(C)[C@@H](O)CC[C@]4(C)[C@H]3CC[C@@]12C | 219 µM | 50% |
| C=C(CC[C@@H](C)[C@H]1CC[C@@]2(C)[C@@H]3CC[C@H]4C(C)(C)[C@@H](O)CC[C@@]45C[C@@]35CC[C@]12C)C(C)C | > 227 µM | 19% |
| CC(=O)N[C@H](C(=O)N[C@H](C(=O)N[C@@H](CC(C)C)[C@@H](O)CC(=O)N[C@@H](C)C(=O)N[C@@H](CC(C)C)[C@@H](O)CC(=O)O)C(C)C)C(C)C [ACETYLPEPSTATIN] | 0.233 µM | 100% |
| Oc1cc(O)c2c(c1)O[C@@]1(c3ccc(O)c(O)c3)Oc3cc(O)c4c(c3[C@@H]2[C@H]1O)O[C@H](c1ccc(O)c(O)c1)[C@H](O)C4 [PROANTHOCYANIDIN A2] | > 173 µM | -2% |

Continued, values first:

| IC50 (Protease) | inhibition [1] | Structure (SMILES) |
| --- | --- | --- |
| > 212 µM | 26% | CC(C)=CCC[C@H](C(=O)O)[C@@H]1CC[C@]2(C)C3=CC[C@@H]4[C@](C)(CC[C@@H](O)[C@]4(C)CO)[C@H]3CC[C@@]12C |
| 21.9 µM | 96% | CC1(C)CC[C@]2(C(=O)O)CC[C@]3(C)C(=CC[C@@H]4[C@@]5(C)CC[C@H](O)C(C)(C)[C@@H]5CC[C@]43C)[C@@H]2C1 [OLEANOLIC_ACID] |
| 44 µM | 90% | CC(C)=CCC[C@H](C(=O)O)[C@@H]1CC[C@]2(C)C3=CC[C@H]4C(C)(C)C(=O)CC[C@]4(C)[C@H]3CC[C@@]12C |
| 118 µM | 89% | Oc1cc(O)c2c(c1)O[C@@]1(c3cc(O)c(O)c(O)c3)Oc3cc(O)c4c(c3[C@@H]2[C@H]1O)O[C@H](c1ccc(O)c(O)c1)[C@H](O)C4 |
| > 212 µM | 14% | CC(C)=CCC[C@H](C(=O)O)[C@@H]1CC[C@]2(C)C3=CC[C@@H]4[C@](C)(CCC(=O)[C@]4(C)CO)[C@H]3CC[C@@]12C [XANTHOCERASIC ACID] |
| 212 µM | 53% | CC(C)=CCC[C@H](C(=O)O)[C@@H]1CC[C@]2(C)C3=CC[C@@H]4[C@](C)(CC[C@H](O)[C@]4(C)CO)[C@H]3CC[C@@]12C |
| > 195 µM | 26% | CC(=O)OC[C@@]1(C)C(=O)CC[C@@]2(C)[C@H]1CC=C1[C@@H]2CC[C@@]2(C)[C@H]([C@H](CCC=C(C)C)C(=O)O)CC[C@]12C |
